pEC50: −log10 of the molar value. Each block holds one molecule with its values, some of them ahead of it.
Tests used:
Mus musculus [1] = assay: Muscarinic activity tested by measuring salivation in mice after iv administration; assay type: functional
Summary of the method: (§1)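 Male Swiss-Webster mice (24–30 g); compounds in ice-cold saline, used within 1 h, given ip or iv via tail vein. Salivation was scored by touching the mouth to absorbent paper at intervals over the first 10 min. Threshold dose estimated by the up-and-down method; mean ± SE.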

Mus musculus [2] = assay: Muscarinic activity tested by measuring tremor in mice after ip administration; assay type: functional
Summary of the method: (§2)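 Male Swiss-Webster mice (24–30 g) dosed ip or iv via tail vein with compound in ice-cold saline (held on ice ≤1 h). Intermittent spontaneous (grade 2) tremor judged visually. Threshold dose estimated by the up-and-down method; mean ± SE.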

Mus musculus [3] = species: Mus musculus; assay: Analgesic activity was measured by tail flick assay; assay type: functional
Summary of the method: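 Male Swiss-Webster mice (24–30 g); drug in ice-cold saline (kept on ice ≤1 h), given ip after control reaction times were taken. Tail-flick reaction times recorded 10 min post-dose; responders were animals whose reaction time was at least twice control. Dose estimated by the up-and-down method.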

Mus musculus [4] = assay: Muscarinic activity tested by measuring tremor in mice after iv administration; assay type: functional; summary of the method: as §2
Mus musculus [5] = assay: Muscarinic activity tested by measuring salivation in mice after ip administration; assay type: functional; summary of the method: as §1
Cavia porcellus = species: Cavia porcellus; assay: Muscarinic activity in isolated guinea pig ileum; assay type: functional
Summary of the method: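 Guinea pig ileum in Tyrode solution (pH 7.4, 37 °C) containing 0.3 mM hexamethonium. Isotonic contractions recorded at 1 g tension. Cumulative concentration-response curves used stepwise 2.15-fold increments, with oxotremorine as reference. Parent compounds were dissolved in ice-cold water. Cyclized forms were pre-incubated in 50 mM phosphate buffer pH 7.4 at 37 °C for 30 h, 2 h or 1 min depending on the compound. EC50 given as mean ± SE over n preparations.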

[6] = (§3) The equipotent molar ratio relative to oxotremorine (EPMR); assay type: ADME
Summary of the method: (§4)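 Ileum EC50 taken as a ratio to the oxotremorine EC50 in guinea pig ileum contracting in Tyrode (pH 7.4, 37 °C, 0.3 mM hexamethonium). Curves were cumulative with 2.15-fold steps. Compounds were tested as parents in ice-cold water or after pre-cyclization in pH 7.4 phosphate buffer at 37 °C. Mean ± SE.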

[7] = Half life was measured; assay type: ADME
Summary of the method: (§5)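 Haloalkylamine (1.5–2 mM) in 50 mM sodium phosphate buffer, pH 7.4, at 37 °C. Released halide measured by argentometric titration. Data fitted by nonlinear regression to θ = 1 − e^(−k1·t), giving the apparent first-order constant k1. Means ± SE of three determinations.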

[8] = First order rate constant for cyclization of the compound; assay type: ADME; summary of the method: as §5
[9] = Toxicity was measured after iv administration; assay type: organism-based; settings: mouse, in vivo
Summary of the method: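 Male Swiss-Webster mice (24–30 g) dosed iv with compound in ice-cold saline. LD50 estimated by the up-and-down method, with mortality counted at 1 h; mean ± SE.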

[10] = as §3; assay type: functional; summary of the method: as §4

SMILES: O=C1CCCN1CC#CCN1CCCC1 [OXOTREMORINE]
- ED50 (Mus musculus [1]): 0.19 µmol/kg
- ED50 (Mus musculus [2]): 0.59 µmol/kg
- ED50 (Mus musculus [3]): 0.1 µmol/kg
- ED50 (Mus musculus [4]): 0.44 µmol/kg
- ED50 (Mus musculus [5]): 0.29 µmol/kg
- pEC50 (Cavia porcellus): 7.36
- Ratio [6]: 1

SMILES: CC1CCC(=O)N1CC#CCN(C)CCCBr (stereo not given)
- half-life [7]: 12.5 min
- ED50 (Mus musculus [1]): 38 µmol/kg
- K1 [8]: 0.0555 min⁻¹
- LD50 [9]: > 250 µmol/kg
- Ratio [10]: 23.7
- ED50 (Mus musculus [3]): 111 µmol/kg
- ED50 (Mus musculus [5]): 80.8 µmol/kg
- pEC50 (Cavia porcellus): 5.94

- pEC50 (Cavia porcellus): 6.92
- Ratio [6]: 2.6
SMILES: C[N+](C)(C)CCOC(N)=O.[Cl-] [CARBACHOL]

SMILES: C[N+]1(CC#CCN2CCCC2=O)CCCC1
- pEC50 (Cavia porcellus): 6.40
- Ratio [6]: 8.31

SMILES: CN(CC#CCN1CCCC1=O)CCCBr
- half-life [7]: 11.4 min
- ED50 (Mus musculus [1]): 2.9 µmol/kg
- K1 [8]: 0.061 min⁻¹
- LD50 [9]: 46.7 µmol/kg
- Ratio [10]: 2.49
- ED50 (Mus musculus [2]): 15.6 µmol/kg
- ED50 (Mus musculus [3]): 3.2 µmol/kg
- ED50 (Mus musculus [4]): 6.3 µmol/kg
- ED50 (Mus musculus [5]): 6 µmol/kg
- pEC50 (Cavia porcellus): 6.94

SMILES: CN(CC#CCN1CCCC1=O)CCCI
- half-life [7]: 14.1 min
- ED50 (Mus musculus [1]): 4.5 µmol/kg
- K1 [8]: 0.0491 min⁻¹
- LD50 [9]: > 125 µmol/kg
- Ratio [10]: 2.95
- ED50 (Mus musculus [2]): 29.7 µmol/kg
- ED50 (Mus musculus [3]): 7.7 µmol/kg
- ED50 (Mus musculus [4]): 8.9 µmol/kg
- ED50 (Mus musculus [5]): 10.4 µmol/kg
- pEC50 (Cavia porcellus): 6.87

SMILES: CN(CC#CCN1CCCC1=O)CCCCl
- half-life [7]: 436 min
- ED50 (Mus musculus [1]): 22.4 µmol/kg
- K1 [8]: 0.0016 min⁻¹
- LD50 [9]: 245 µmol/kg
- ED50 (Mus musculus [3]): 33.3 µmol/kg
- ED50 (Mus musculus [5]): 29.3 µmol/kg
- pEC50 (Cavia porcellus): 6.92
- Ratio [6]: 2.78

SMILES: CN(CC#CCN1CCCC1=O)CCCCCl
- half-life [7]: < 0.4 min
- ED50 (Mus musculus [1]): 1.1 µmol/kg
- K1 [8]: > 2 min⁻¹
- LD50 [9]: 8 µmol/kg
- Ratio [10]: 10.2
- ED50 (Mus musculus [3]): 10.3 µmol/kg
- ED50 (Mus musculus [4]): 3.6 µmol/kg
- ED50 (Mus musculus [5]): 4.2 µmol/kg
- pEC50 (Cavia porcellus): 6.27

SMILES: CN(CC#CCN1CCCC1=O)CCBr
- half-life [7]: 0.8 min
- K1 [8]: 0.85 min⁻¹

SMILES: CN(CC#CCN1CCCC1=O)CCCl
- half-life [7]: 36.5 min
- K1 [8]: 0.019 min⁻¹

— ChEMBL document CHEMBL1123944, “Tertiary 3- and 4-haloalkylamine analogues of oxotremorine as prodrugs of potent muscarinic agonists” (J Med Chem, 1988)
